Assays:
IGROV-1 cells [1] = assay: Antibody recruitment / binding on cells, flow cytometry; format: cell-based, human
IGROV-1 cells [2] = assay: ADCC assay; format: cell-based, human
IGROV-1 cells [3] = details: IGROV-1 cells (EGFR/FR-α double positive); cited from earlier work
folate receptor-a (FR-α) = details: cited from earlier work
IGROV-1 cells (FR-α+) = assay: Antibody recruitment to cancer cells, fluorescence microscopy; format: cell-based, human; details: Fc-ARM2 100 nM
[4] = system: A549 lung cancer cells (FR-α−); assay: ADCC assay; format: cell-based, human; details: Fc-ARM2 + anti-CD20, 16 h, E/T 1-8, n = 3, Fig. S7
[5] = system: KHYG-1/CD16a-158V NK cells co-cultured with IGROV-1 cells; assay: IFN-γ secretion from NK cells, ELISA; format: cell-based, human
[6] = system: KHYG-1/CD16a-158V cells co-cultured with IGROV-1 cells; assay: CD107a mobilization assay, flow cytometry; format: cell-based, human; details: Fc-ARM2 10 nM + anti-CD20 100 nM, 6 h, E/T = 1
Procedure, shortened: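 Human NK line KHYG-1 expressing CD16a-158V co-cultured 6 h with FR-α+ IGROV-1 ovarian adenocarcinoma cells (E/T 1) with the indicated reagents. Surface CD107a on NK cells read by flow cytometry. Mean ± SEM; two experimental repeats; one-way ANOVA with Tukey's multiple comparison test.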

IGROV-1 cells [7] = assay: Mouse IgG recruitment and NK cell activation; format: cell-based, human; details: Fc-ARM2 10 nM, mouse IgG 100 nM; flow cytometry n = 4; ADCC 16 h n = 3; Fig. S11

SMILES: CC(C)C[C@@H]1NC(=O)[C@H](Cc2c[nH]cn2)NC(=O)[C@H](Cc2c[nH]c3ccccc23)NC(=O)[C@H](C)NC(=O)[C@@H](NC(=O)[C@H](CC(=O)O)NC(=O)CCOCCOCCOCCOCCOCCOCCNC(=O)CC[C@H](NC(=O)c2ccc(NCc3cnc4nc(N)[nH]c(=O)c4n3)cc2)C(=O)O)CSSC[C@@H](C(=O)N[C@H](C(N)=O)[C@@H](C)O)NC(=O)[C@H](Cc2c[nH]c3ccccc23)NC(=O)[C@H](C(C)C)NC(=O)[C@H](CC(C)C)NC(=O)[C@H](CCC(=O)O)NC(=O)CNC1=O [Fc-ARM1]
- Change in MFI of fluorescein-labeled anti-EGFR mAb on cells (IGROV-1 cells [1]; 10 nM Fc-ARM1 added, Fig. S9A): about a six-fold increase in MFI
- ADCC (% cytotoxicity) after 4 h co-culture (IGROV-1 cells [2]; Fc-ARM + anti-CD20, 4 h, E/T 1-8, n = 3, Fig. 4A): did not show detectable cytotoxicity
- Effect on ADCC activity of anti-EGFR mAb (IGROV-1 cells [3]): inhibited the ADCC activity

SMILES: Nc1nc(=O)c2nc(CNc3ccc(C(=O)N[C@@H](CCC(=O)O)C(=O)O)cc3)cnc2[nH]1 [FA, folic acid]
- Affinity to FR-α (folate receptor-a (FR-α)): sub-nanomolar

SMILES: CC(C)C[C@@H]1NC(=O)[C@H](Cc2c[nH]cn2)NC(=O)[C@H](Cc2c[nH]c3ccccc23)NC(=O)[C@H](C)NC(=O)[C@@H]2CSSC[C@H](NC(=O)[C@H](Cc3c[nH]c4ccccc34)NC(=O)[C@H](C(C)C)NC(=O)[C@H](CC(C)C)NC(=O)[C@H](CCC(=O)O)NC(=O)CNC1=O)C(=O)N[C@@H]([C@@H](C)O)C(=O)N[C@H](C(N)=O)CSSC[C@H](NC(=O)CCOCCOCCOCCOCCOCCOCCNC(=O)CC[C@H](NC(=O)c1ccc(NCc3cnc4nc(N)[nH]c(=O)c4n3)cc1)C(=O)O)C(=O)N[C@@H](CC(=O)O)C(=O)N2 [Fc-ARM2]
- Recruitment of Fc-fluorescein (Fc-fluo) to cells (IGROV-1 cells (FR-α+); Fc-fluo 500 nM): recruited the papain-digested Fc fragment of IgG1
- Recruitment of IgG-FITC to cells (IGROV-1 cells (FR-α+); IgG-FITC 500 nM, 30 min, 4 °C): successfully recruited FITC-labeled human IgG (IgG-FITC) to IGROV-1 cells
- Recruitment of IgG-FITC to cells with excess FA (IGROV-1 cells (FR-α+); IgG-FITC 500 nM, FA 100 µM as competitor): diminished IgG-derived fluorescence
- Amount of recruited IgG-FITC (MFI) (IGROV-1 cells [1]; 10 nM Fc-ARM, increasing IgG-FITC, n = 3, Fig. 2E): recruited a higher amount of IgG-FITC compared with Fc-ARM1
- ADCC (% cytotoxicity) with recruited anti-CD20 (IGROV-1 cells [2]; Fc-ARM 10 nM + anti-CD20 100 nM, 16 h, E/T 1-8, LDH assay, n = 3): showed clear target cell killing
- ADCC with increasing concentration of anti-CD20 (IGROV-1 cells [2]; Fc-ARM 10 nM, E/T = 8, 16 h, n = 3, Fig. 4C): induced ADCC more effectively
- ADCC (% cytotoxicity) with excess FA (IGROV-1 cells [2]; Fc-ARM2 10 nM + anti-CD20 100 nM + FA (1 μM), 16 h): eliminated by excess FA
- ADCC with Fc fragment of anti-CD20 (IGROV-1 cells [2]; Fc-ARM2 + Fc fragment of anti-CD20 mAb, n = 3, Fig. 4D): induced cytotoxicity upon recruitment by Fc-ARM2
- ADCC (% cytotoxicity) after 6, 8 and 16 h co-culture (IGROV-1 cells [2]; Fc-ARM + anti-CD20, E/T = 4, Fig. 4B): showed higher cytotoxicity compared with Fc-ARM1 + anti-CD20
- ADCC against A549 cells [4]: ADCC was not induced
- IFN-γ secretion from NK cells ([5]; Fc-ARM2 + anti-CD20, E/T = 8, ELISA of supernatant, Fig. 3B): secretion of interferon-γ (IFN-γ)
- IFN-γ secretion from NK cells after 16 h ([5]; Fc-ARM + anti-CD20, E/T = 4, 16 h, Fig. S8): induced a higher amount of IFN-γ secretion
- Surface mobilization of CD107a on NK cells [6]: surface mobilization of CD107a
- Recruitment of mouse IgG and ADCC (IGROV-1 cells [7]): did not work with mouse IgG
